Structures are written as SMILES.

The test system of test [1] is A549. Kind of test: Cytotoxicity against human A549 cells after 72 hrs by SRB assay. The test is classed as functional, cell-based. As to conditions: A549, 72 h. In a few lines:
(§1)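 Cells seeded at 3–5 × 10³ per well in RPMI-1640 with 10% FBS containing a range of sample concentrations, exposed 72 h. Attached cells fixed in cold 50% trichloroacetic acid for 30 min, stained with 0.04% sulforhodamine B for 30 min, bound dye dissolved in 10 mM Tris base, absorbance read at 515 nm. Run in triplicate. KBvin is a vincristine-selected multidrug-resistant KB subline.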

Test [2] relates to KB. Briefly: Cytotoxicity against human KB cells after 72 hrs by SRB assay. Type of test: functional, cell-based. In a few lines:
as §1
Background: The SRB assay estimates cell density from bound dye.

The subject of test [3] is KB. Briefly: Ratio of etoposide IC50 to compound IC50 for human KB cells. Type of test: functional.
For test [4], the system named is DU-145. Briefly: Ratio of etoposide IC50 to compound IC50 for human DU145 cells. The test is classed as functional.
In test [5] the test system is A549. Briefly: Ratio of etoposide IC50 to compound IC50 for human A549 cells. Type of test: functional.
In test [6] the test system is DU-145. Briefly: Cytotoxicity against human DU145 cells after 72 hrs by SRB assay. Type of test: functional, cell-based. Particulars: DU-145, 72 h. In a few lines:
as §1

A short description of test [7]: Ratio of etoposide IC50 to compound IC50 for human KBVIN cells. The test is classed as functional.
A short description of test [8]: Cytotoxicity against human KBVIN cells after 72 hrs by SRB assay. The test is classed as functional, cell-based. Summed up: as §1

A word on the IC50: it is the point on the concentration scale where inhibition reaches its midpoint. Read a high IC50 as weaker potency in that assay. With `COc1cc([C@@H]2c3cc4c(cc3[C@@H](NC(=S)NC(=O)c3ccc5ccccc5c3)[C@H]3COC(=O)[C@H]23)OCO4)cc(OC)c1OC`, the 50% inhibitory concentration (IC50) with A549 [1] worked out at 0.11 µM; in the test on KB [2], 0.12 µM; in the test with DU-145 [6], 0.099 µM; in test [8], 0.13 µM. Moreover, the “Ratio IC50” value (in the test on KB [3]; in the test with DU-145 [4]; in the test on A549 [5]; in test [7]) was 20 in each case.
In the case of `COc1cc([C@@H]2c3cc4c(cc3[C@@H](NC(=S)NC(=O)c3ccc(F)cc3)[C@H]3COC(=O)[C@H]23)OCO4)cc(OC)c1OC`, the IC50 was 1.37 µM in the test on A549 [1], 1.44 µM with KB [2], 1.15 µM with DU-145 [6] and 1.38 µM in test [8].
The matching figures for `COc1cc([C@@H]2c3cc4c(cc3[C@@H](NC(=S)NC(=O)c3cccnc3Cl)[C@H]3COC(=O)[C@H]23)OCO4)cc(OC)c1OC`: greater than 20 µM, greater than 20 µM, greater than 20 µM and greater than 20 µM.
The matching figures for `COc1cc([C@@H]2c3cc4c(cc3[C@@H](NC(=S)NC(=O)c3cccs3)[C@H]3COC(=O)[C@H]23)OCO4)cc(OC)c1O`: 9.82 µM, 8.4 µM, 7.34 µM and 9.24 µM.
With `COc1cc([C@@H]2c3cc4c(cc3[C@@H](NC(=S)NC(=O)C3CCCCC3)[C@H]3COC(=O)[C@H]23)OCO4)cc(OC)c1OC`, the IC50 in the test on A549 [1] is 0.19 µM; in the test with KB [2], 0.32 µM; in the test with DU-145 [6] it was 0.17 µM; in test [8], 0.098 µM. In addition, the “Ratio IC50” value (in the test with KB [3]; in the test with DU-145 [4]; with A549 [5]; in test [7]) was 20 throughout.
`COc1cc([C@@H]2c3cc4c(cc3[C@@H](NC(=S)NC(=O)c3cccnc3)[C@H]3COC(=O)[C@H]23)OCO4)cc(OC)c1OC`: the half-maximal inhibitory concentration (IC50) is 15.5 µM with A549 [1], 14.2 µM in the test on KB [2], 11.4 µM in the test on DU-145 [6] and 16.8 µM in test [8].
For `COc1cc([C@@H]2c3cc4c(cc3[C@@H](NC(=S)NC(=O)c3ccc(Cl)cc3)[C@H]3COC(=O)[C@H]23)OCO4)cc(OC)c1O` the same measures were greater than 20 µM, greater than 20 µM, greater than 20 µM and greater than 20 µM.
For `COc1cc([C@@H]2c3cc4c(cc3[C@@H](NC(=S)NC(=O)c3cnccc3Cl)[C@H]3COC(=O)[C@H]23)OCO4)cc(OC)c1OC` the same measures were greater than 20 µM, greater than 20 µM, greater than 20 µM and greater than 20 µM.
As to `COc1cc([C@@H]2c3cc4c(cc3[C@@H](NC(=S)NC(C)=O)[C@H]3COC(=O)[C@H]23)OCO4)cc(OC)c1OC`, the 50% inhibitory concentration (IC50) in the test with A549 [1] is 13.1 µM; with KB [2], 13.4 µM; in the test with DU-145 [6], 12.3 µM; in test [8], 13.6 µM.
For `COc1cc([C@@H]2c3cc4c(cc3[C@@H](O[C@@H]3O[C@@H]5CO[C@@H](C)O[C@H]5[C@H](O)[C@H]3O)[C@H]3COC(=O)[C@H]23)OCO4)cc(OC)c1O` [ETOPOSIDE] the same measures were 2.58 µM, 3.88 µM, 2.03 µM and greater than 20 µM.
The matching figures for `COc1cc([C@@H]2c3cc4c(cc3[C@@H](NC(=S)NC(=O)c3ccc([N+](=O)[O-])cc3)[C@H]3COC(=O)[C@H]23)OCO4)cc(OC)c1OC`: 2.06 µM, 1.33 µM, 1.57 µM and 1.65 µM.
For the compound `COc1cc([C@@H]2c3cc4c(cc3[C@@H](NC(=S)NC(=O)c3ccc(C)cc3)[C@H]3COC(=O)[C@H]23)OCO4)cc(OC)c1OC`, the IC50 in the test on A549 [1] came to 11.3 µM; in the test on KB [2], 10.5 µM; in the test on DU-145 [6], 10.5 µM; in test [8], 12.2 µM.
With `COc1cc([C@@H]2c3cc4c(cc3[C@@H](NC(=S)NC(=O)c3cccc([N+](=O)[O-])c3)[C@H]3COC(=O)[C@H]23)OCO4)cc(OC)c1OC`, the IC50 with A549 [1] was 10.3 µM; with KB [2] it was 9.27 µM; with DU-145 [6], 9.82 µM; in test [8], 9.86 µM.
For the compound `COc1cc([C@@H]2c3cc4c(cc3[C@@H](NC(=S)NC(=O)c3ccccc3)[C@H]3COC(=O)[C@H]23)OCO4)cc(OC)c1OC`, the IC50 was found to be 1.13 µM in the test with A549 [1], 0.9 µM in the test on KB [2], 0.97 µM with DU-145 [6] and 0.81 µM in test [8]. For the same compound, the “Ratio IC50” value (in the test on KB [3]; in the test with DU-145 [4]; in the test with A549 [5]; in test [7]) was 20 in each case.
Consider `COc1cc([C@@H]2c3cc4c(cc3[C@@H](NC(=S)NC(=O)c3ccc5ccccc5c3)[C@H]3COC(=O)[C@H]23)OCO4)cc(OC)c1O`, for which the IC50 with A549 [1] was 11.8 µM; with KB [2] it was 7.23 µM; in the test on DU-145 [6], 6.55 µM; in test [8], 10.3 µM.
For `COc1cc([C@@H]2c3cc4c(cc3[C@@H](NC(=S)NC(=O)c3cccs3)[C@H]3COC(=O)[C@H]23)OCO4)cc(OC)c1OC` the same measures were 12.3 µM, 11.6 µM, 11.2 µM and 12.5 µM.
As for `COc1cc([C@@H]2c3cc4c(cc3[C@@H](NC(=S)NC(=O)c3ccco3)[C@H]3COC(=O)[C@H]23)OCO4)cc(OC)c1O`, the 50% inhibitory concentration (IC50) with A549 [1] was determined as 13.7 µM; with KB [2] it was 8.74 µM; in the test on DU-145 [6], 8.49 µM; in test [8], 9.46 µM.
Turning to `COc1cc([C@@H]2c3cc4c(cc3[C@@H](NC(=S)NC(=O)c3cncc(Br)c3)[C@H]3COC(=O)[C@H]23)OCO4)cc(OC)c1OC`, the IC50 (in the test with A549 [1]; in the test on KB [2]; in the test with DU-145 [6]; in test [8]) was greater than 20 µM throughout.
On to `COc1cc([C@@H]2c3cc4c(cc3[C@@H](NC(=S)NC(=O)c3ccc(Cl)cc3)[C@H]3COC(=O)[C@H]23)OCO4)cc(OC)c1OC`, for which the 50% inhibitory concentration (IC50) in the test on A549 [1] came out at 1.62 µM; in the test with KB [2], 1.2 µM; in the test with DU-145 [6], 1.16 µM; in test [8] it was 2.01 µM.
For `COc1cc([C@@H]2c3cc4c(cc3[C@@H](NC(=S)NC(=O)c3ccco3)[C@H]3COC(=O)[C@H]23)OCO4)cc(OC)c1OC` the same measures were greater than 20 µM, greater than 20 µM, greater than 20 µM and greater than 20 µM.
For `COc1cc([C@@H]2c3cc4c(cc3[C@@H](NC(=S)NC(=O)c3ccccc3)[C@H]3COC(=O)[C@H]23)OCO4)cc(OC)c1O` the same measures were 12 µM, 8.96 µM, 9.88 µM and 9.93 µM.

(Values after ChEMBL document CHEMBL2346532, “Design, synthesis and potent cytotoxic activity of novel podophyllotoxin derivatives” (Bioorg Med Chem, 2013).)
